Test results: ChEMBL document CHEMBL2311339, “Identification of GZD824 as an orally bioavailable inhibitor that targets phosphorylated and nonphosphorylated breakpoint cluster region-Abelson (Bcr-Abl) kinase and overcomes clinically acquired mutation-induced resistance against imatinib” (J Med Chem, 2013)
The source made the active and inactive calls. The rule behind the calls is not given here.

Tests used:
[1] = tested on: BaF3; experiment: Antitumor activity against mouse BA/F3 cells expressing BCR-ABL T315I mutant allografted in SCID mouse assessed as increased survival at 1 to 20 mg/kg/day, po qd for 10 days; assay type: functional, organism-based
[2] = target: Mast/stem cell growth factor receptor Kit (Homo sapiens) (UniProt P10721); experiment: Binding affinity to KIT (unknown origin) at 10 nM after 2 hrs by FRET assay
[3] = Cytotoxicity against mouse BA/F3 cells expressing BCR-ABL Y253H mutant assessed as growth inhibition after 72 hrs by CCK-8 assay; conditions: BaF3, 72 h
[4] = target: Tyrosine-protein kinase ABL1 (Homo sapiens, UniProt P00519, Q252H); assay type: cell-based
[5] = tested on: U-937; experiment: Cytotoxicity against human U937 cells […] assessed as growth inhibition after 72 hrs by CCK-8 assay; assay type: functional, cell-based; conditions: U-937, 72 h
Summary of the method: (§1)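 Log-phase human leukemia cells were seeded at about 3000 cells/well and treated 24 h later for 72 h. CCK-8 was then incubated with the cells for 3 h and read as OD450 − OD650. Viability was normalized to vehicle wells and cell-free blanks, and IC50 taken as the mean of three experiments.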

[6] = target: Angiopoietin-1 receptor (Homo sapiens) (UniProt Q02763); experiment: Binding affinity to TIE2 (unknown origin) at 10 nM after 2 hrs by FRET assay
[7] = tested on: HL-60; experiment: Cytotoxicity against human HL60 cells […] assessed as growth inhibition after 72 hrs by CCK-8 assay; assay type: functional, cell-based; conditions: HL-60, 72 h; summary of the method: as §1

Chain of Angiopoietin-1 receptor (Homo sapiens) (Q02763 whole entry): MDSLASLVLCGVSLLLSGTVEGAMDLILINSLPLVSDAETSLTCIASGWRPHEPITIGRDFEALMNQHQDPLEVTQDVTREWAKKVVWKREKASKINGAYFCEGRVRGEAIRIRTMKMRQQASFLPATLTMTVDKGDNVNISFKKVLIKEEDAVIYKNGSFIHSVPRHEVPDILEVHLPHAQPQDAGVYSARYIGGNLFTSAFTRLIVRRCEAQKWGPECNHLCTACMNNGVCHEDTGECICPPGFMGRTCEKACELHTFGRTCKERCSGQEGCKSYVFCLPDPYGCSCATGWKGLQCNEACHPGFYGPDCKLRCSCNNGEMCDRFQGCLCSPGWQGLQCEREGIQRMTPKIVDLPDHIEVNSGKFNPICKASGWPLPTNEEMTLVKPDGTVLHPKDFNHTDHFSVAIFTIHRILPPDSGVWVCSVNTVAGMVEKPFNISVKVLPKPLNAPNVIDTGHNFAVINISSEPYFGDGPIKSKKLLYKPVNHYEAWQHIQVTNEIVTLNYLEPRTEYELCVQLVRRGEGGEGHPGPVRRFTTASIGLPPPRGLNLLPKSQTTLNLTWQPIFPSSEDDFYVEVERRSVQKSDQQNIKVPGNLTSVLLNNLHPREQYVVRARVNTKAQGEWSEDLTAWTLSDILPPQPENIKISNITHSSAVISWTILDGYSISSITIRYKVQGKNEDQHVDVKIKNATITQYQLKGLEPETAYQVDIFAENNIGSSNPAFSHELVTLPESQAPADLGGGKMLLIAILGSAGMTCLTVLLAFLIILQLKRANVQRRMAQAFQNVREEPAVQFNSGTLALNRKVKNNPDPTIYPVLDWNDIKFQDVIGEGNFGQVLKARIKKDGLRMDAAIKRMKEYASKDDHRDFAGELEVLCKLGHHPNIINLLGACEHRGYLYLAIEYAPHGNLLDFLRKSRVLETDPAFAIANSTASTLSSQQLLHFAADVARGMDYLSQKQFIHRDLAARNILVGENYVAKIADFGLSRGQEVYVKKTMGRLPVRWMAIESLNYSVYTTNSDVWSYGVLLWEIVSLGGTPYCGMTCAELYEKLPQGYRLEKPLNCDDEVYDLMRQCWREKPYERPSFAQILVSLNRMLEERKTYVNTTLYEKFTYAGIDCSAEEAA
Chain of Mast/stem cell growth factor receptor Kit (Homo sapiens) (P10721 whole entry): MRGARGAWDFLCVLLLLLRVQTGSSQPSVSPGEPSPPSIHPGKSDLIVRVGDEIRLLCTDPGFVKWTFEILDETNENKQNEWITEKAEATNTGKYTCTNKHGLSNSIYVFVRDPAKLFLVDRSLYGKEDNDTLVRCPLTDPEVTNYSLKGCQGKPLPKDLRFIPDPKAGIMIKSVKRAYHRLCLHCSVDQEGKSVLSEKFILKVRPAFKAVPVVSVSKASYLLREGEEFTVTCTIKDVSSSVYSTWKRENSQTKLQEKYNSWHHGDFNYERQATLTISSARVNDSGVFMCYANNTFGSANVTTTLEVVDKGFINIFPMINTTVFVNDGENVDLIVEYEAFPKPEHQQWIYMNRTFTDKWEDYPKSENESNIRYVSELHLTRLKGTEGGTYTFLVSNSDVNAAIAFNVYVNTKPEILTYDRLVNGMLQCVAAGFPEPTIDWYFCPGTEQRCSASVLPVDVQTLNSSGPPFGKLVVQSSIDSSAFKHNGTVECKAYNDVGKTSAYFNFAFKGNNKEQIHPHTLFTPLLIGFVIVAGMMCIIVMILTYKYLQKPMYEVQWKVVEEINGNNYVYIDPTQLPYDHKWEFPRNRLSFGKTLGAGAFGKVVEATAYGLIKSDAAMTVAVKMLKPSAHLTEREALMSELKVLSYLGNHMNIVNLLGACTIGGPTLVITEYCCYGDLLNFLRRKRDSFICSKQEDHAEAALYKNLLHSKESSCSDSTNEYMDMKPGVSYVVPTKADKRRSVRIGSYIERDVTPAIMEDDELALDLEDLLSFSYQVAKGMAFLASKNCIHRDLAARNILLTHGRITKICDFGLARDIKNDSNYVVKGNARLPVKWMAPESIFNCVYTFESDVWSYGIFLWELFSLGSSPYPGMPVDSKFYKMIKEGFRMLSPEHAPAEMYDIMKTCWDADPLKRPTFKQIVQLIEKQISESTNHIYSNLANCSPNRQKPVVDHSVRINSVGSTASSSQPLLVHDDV

In the case of Cc1ccc(C(=O)Nc2ccc(CN3CCN(C)CC3)c(C(F)(F)F)c2)cc1C#Cc1cnc2[nH]ncc2c1 [OLVEREMBATINIB], the Activity [1] is reported as “Dose-dependent effect”, the Activity [2] is reported as “inactive” and the IC50 [3] is reported as 3 nM. The IC50 [4] was 0.15 nM, the IC50 [5] was 390 nM and the Activity [6] was “inactive”. The IC50 [7] was 349 nM.
